Measured values from paper PMC9273292 (Journal of Ethnopharmacology, 2022).

Legend:
HCoV-OC43 [1] = experiment: Cytopathic effect; type: cell-based, human coronavirus OC43; conditions: 100 TCID50, 72 hpi, two-fold serial dilutions
Summary of the method: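 Confluent cell monolayers are infected with 100 TCID50 HCoV-OC43 (titre by Reed-Muench) and given two-fold serial dilutions of test compound. At 72 hpi, CPE (lysis, rounding, vacuolization) is scored by phase-contrast microscopy; absence of CPE is taken as activity. Remdesivir is the positive control.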

HCoV-OC43 [2] = experiment: Antibody-based EC50 assay; type: cell-based, human coronavirus OC43; conditions: CC50/EC50, HRT-18 cells
Summary of the method: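 HRT-18 cells (RPMI 1640, 10% FBS, 37 °C, 5% CO2) infected with HCoV-OC43 and treated with test compound. Viral nucleocapsid is detected with an anti-OC43 nucleocapsid antibody. Run in triplicate. EC50 comes from a four-parameter log(inhibitor) vs response fit of mean values. SI = CC50/EC50.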

CCK-8 cytotoxicity assay = type: cell-based; conditions: human, HRT-18 cells
Summary of the method: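 Viability of HRT-18 cells is read by CCK-8 per the kit protocol. Cells are kept in RPMI 1640 with 10% FBS, sodium pyruvate, NEAA and 0.025M HEPES at 37 °C, 5% CO2. Run in triplicate. CC50 comes from a four-parameter log(inhibitor) vs response fit of mean values.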

Mpro [3] = conditions: cited from earlier work
HCoV-OC43 [4] = experiment: Transmission electron microscopy of infected HRT-18 cells; type: cell-based, human coronavirus OC43; conditions: 4 μM, 48 hpi
Summary of the method: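 HRT-18 monolayers are inoculated with 100 TCID50 HCoV-OC43 for 2 h at 37 °C. Inoculum is then replaced by RPMI 1640 with 2% FBS containing test compound or DMSO. At 48 hpi, virus particles are examined by negative staining under transmission electron microscopy.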

HCoV-OC43 [5] = experiment: Immunofluorescence analysis of HCoV-OC43 nucleocapsid in infected HRT-18 cells; type: cell-based, human coronavirus OC43; conditions: 4 μM, 48 hpi
Mpro [6] = conditions: SARS-CoV-2 model; ref Alhadrami et al., 2021; cited from earlier work
[7] = target: SARS-CoV-2 Nsp14N7 methyltransferase (Severe acute respiratory syndrome coronavirus 2, UniProt P0DTD1); experiment: Nsp14N7-MTase inhibition assay; type: biochemical
[8] = target: recombinant SARS-CoV-2 PLpro (Severe acute respiratory syndrome coronavirus 2, UniProt P0DTD1); experiment: PLpro inhibition assay; type: biochemical

Structure (SMILES)	inhibition of CPE caused by HCoV-OC43 infection (HCoV-OC43 [1])	Selective index (SI) (HCoV-OC43 [2])	CC50 (CCK-8 cytotoxicity assay) [µM]	concentration inhibiting Mpro activity by competitive inhibition (Mpro [3]) [µmol/L]	viral particles in infected cells under TEM (HCoV-OC43 [4])	fluorescence signal of virus particles (HCoV-OC43 nucleocapsid) (HCoV-OC43 [5])	concentration inhibiting Mpro activity (Mpro [6]) [µmol/L]	IC50 [7] [µM]	IC50 [8] [µM]
O=C1C[C@@H](c2ccc(O)c(O)c2)Oc2cc(O)cc(O)c21 [Compound 8, eriodictyol]	showed antiviral activity	–	–	–	–	–	–	–	–
O=c1c(O)c(-c2ccc(O)c(O)c2)oc2cc(O)cc(O)c12 [Compound 11, quercetin]	showed antiviral activity	7.29	34	–	–	–	–	–	–
C=C(C)[C@@H]1CC[C@]2(C(=O)O)CC[C@]3(C)[C@H](CC[C@@H]4[C@@]5(C)CC[C@H](O)C(C)(C)[C@@H]5CC[C@]43C)[C@@H]12 [Compound 1, betulinic acid]	showed antiviral activity	8.04	19.4	10	no viral particles were detected	substantially reduced the fluorescence signal of virus particles	14.55	1.12	2.03
O=C1C[C@@H](c2ccc(O)cc2)Oc2cc(O)cc(O)c21 [Compound 5, naringenin]	showed antiviral activity	–	–	–	–	–	–	–	–
C[C@H]1[C@H](C)CC[C@]2(C)CC[C@]3(C)C(=CC[C@@H]4[C@@]5(C)CC[C@H](O)C(C)(C)[C@@H]5CC[C@]43C)[C@H]12 [Compound 2, α-amyrin]	showed antiviral activity	6.03	24	–	–	–	–	–	–
